The list is not random: actives were taken first. Their share in the collection is about 2.3%.
OXTR agonist: agonists of human oxytocin receptor; P30559; CHO-OTR cells, Fluo-8 calcium fluorescence; normalized: DMSO 0%, oxytocin 100%; activation, % at 3 µM; 320,000 compounds, 0.32% hits; AID 2435;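 active = activation above the mean of all tested compounds plus 3 SD, cutoff set per screening run, cut at about 20% in these data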;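 also: peak over basal fluorescence ratio from a 100 s FLIPR kinetic read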
TAAR1 antag: human TAAR1 antagonism; Q96RJ0; CHO RD-HGA16 TAAR1, Fluo-8 calcium fluorescence, antagonist; inhibition, % at 3 µM; 360,000 compounds, 1.5% hits;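 active = inhibition above a per-plate cutoff, the mean inhibition of test compounds on that plate plus 3 SD, cut at about 49% in these data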;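 also: 0% = DMSO plus EC80 beta-PEA response and 100% = DMSO alone without agonist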
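Material: CHO RD-HGA16 cells bearing hTAAR1; compound dosing: one-point dosing, 3 µM nominal final; schedule: dye loading 75 min at 37 °C, then 30 min room temperature; measured by: calcium fluorescence with Fluo-8; control set: vehicle and agonist controls; replication: n of 1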
OXTR potentiator: potentiates the human oxytocin receptor response; P30559; CHO-OTR cells, Fluo-8 calcium fluorescence, potentiator mode; 0% = oxytocin EC15, 100% = EC100; activation, % at 3 µM; AID 2445; 320,000 compounds, 0.061% hits;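 active = activation above that plate's cutoff, the mean activation of tested compounds plus 3 SD, cut at about 6.6% in these data, passing the limit was not always enough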;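 also: 100% uses oxytocin at 75 nM as the full agonist control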
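Material: CHO-OTR cells, human receptor; compound dosing: single dose, 3.0 µM nominal final compound concentration; schedule: 6 min compound pre-incubation at room temperature, 100 s kinetic read; measured by: kinetic Fluo-8 calcium fluorescence; read-out basis: % activation vs EC15 and EC100 oxytocin; controls: EC15 oxytocin alone as 0%, 75 nM oxytocin as 100%; replicates: singlicate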
TAAR1 ag: agonists of human TAAR1; activation, % at 3 µM; CHO RD-HGA16 TAAR1, Fluo-8 calcium fluorescence; vehicle wells 0%, saturating PEA agonist 100%; 360,000 compounds, 0.99% hits; AID 624467;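 active = activation above the mean activation of all test compounds in the run plus 3 SD, cut at about 38% in these data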
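Test system: RD-HGA16 (CHO) cells co-expressing Gα16 and hTAAR1 | Doses: Single dose, 3 µM | Schedule: 17-24 h seeding, 75 min 37 °C dye, 30 min RT | Evaluation: % activation from peak over basal fluorescence ratio, DMSO-to-PEA scaled | Technique: Kinetic Fluo-8 calcium fluorescence | Benchmarks: Low control DMSO, high control PEA (EC100)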
V1R ag counter: counter-screen for oxytocin receptor agonists: human V1a receptor agonists; P37288; CHO-V1R cells, Fluo-8 calcium fluorescence, agonist mode; 0% DMSO, 100% 3 nM vasopressin; activation, % at 3 µM; 320,000 compounds, 0.25% hits; AID 2797;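 active = activation above the mean activation of all tested compounds plus 3 SD, per screening run, cut at about 20% in these data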;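 also: signal is peak over basal fluorescence ratio across a 100 second FLIPR read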
Target sequence (P37288 whole entry, looked up): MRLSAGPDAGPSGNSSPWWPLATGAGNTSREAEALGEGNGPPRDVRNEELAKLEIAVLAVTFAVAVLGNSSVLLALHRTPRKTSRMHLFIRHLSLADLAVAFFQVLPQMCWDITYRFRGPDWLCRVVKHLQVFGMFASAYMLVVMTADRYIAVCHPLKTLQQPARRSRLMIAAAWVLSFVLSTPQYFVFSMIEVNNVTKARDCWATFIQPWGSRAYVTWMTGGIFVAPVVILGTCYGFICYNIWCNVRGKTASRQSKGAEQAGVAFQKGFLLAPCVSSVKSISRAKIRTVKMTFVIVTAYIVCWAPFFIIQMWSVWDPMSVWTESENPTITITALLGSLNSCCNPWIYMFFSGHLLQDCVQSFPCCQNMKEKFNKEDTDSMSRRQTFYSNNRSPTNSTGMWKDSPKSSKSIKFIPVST
An asterisk follows results filed as active; . = not tested or not shown.

SMILES | OXTR agonist | TAAR1 antag | OXTR potentiator | TAAR1 ag | V1R ag counter
C/C(=N\NC(=O)COc1ccccc1-c1ccccc1)c1ccc(O)cc1O | -1 | 50* | -4 | -1 | 0
COc1ccc(N(CC(=O)NCC(C)C)S(=O)(=O)c2ccccc2)cc1 | -1 | 17 | -6 | 2 | -1
Cc1ccc(C(OCC(O)CNCc2ccc(F)cc2)c2ccccc2)cc1 (centres undefined) | 13 | 32 | -14 | 40* | 12
Cc1ccc2[nH]c3c(c2c1)CNCC3 | 2 | 7 | -7 | 28 | 2
CC(C)CNS(=O)(=O)c1ccc(CCC(=O)Nc2cc(Cl)ccc2Oc2ccccc2)cc1 | 0 | 63* | -12 | 7 | 3
COCCNC(=O)c1c[nH]c2cc(OC)c(OC)cc2c1=O | 0 | 16 | -9 | 7 | 1
CC(C)CCNc1nc(N)c([N+](=O)[O-])c(NCC2CCCO2)n1 (centres undefined) | 2 | -8 | -9 | 39* | 1
CCOC(=O)c1cn(Cc2ccccc2)c2cc(C)nn2c1=O | 0 | -8 | -9 | 3 | 0
O=C1N[C@@H](c2ccccc2)COC(=O)[C@@H](Cc2ccc(F)cc2)C/C=C\C[C@@H]1CC(=O)N(CCO)Cc1ccccc1 | 43* | 77* | -11 | 39* | 36*
Cc1ccccc1-c1nnn(Cc2cccc(S(=O)(=O)N3CCOCC3)c2)n1 | 13 | 60* | -12 | 10 | 12
Oc1ccc(CCNc2ncnc3ccc(Cl)cc23)cc1 | 12 | 51* | -25 | 5 | 8
O=C1[C@H](Cc2ccccc2)NCCCC[C@@H](c2ccc(Cl)cc2)N1Cc1ccccc1 | . | 17 | . | 39* | .
CCCNC(=O)c1ccc(CN2CCc3ccccc3C2)cc1 | 2 | 6 | -10 | 6 | 1
CCOc1ccc(S(=O)(=O)Nc2ccc(C(=O)N3CC(C)OC(C)C3)cc2)cc1 (centres undefined) | 34* | 26 | -18 | 57* | 27*
Cc1ccc(SCc2cc(=O)n3[nH]c(C)nc3n2)cc1 | 0 | -2 | -14 | 0 | -1
O=C(CCSCc1ccc(Cl)cc1)NCCC1=CCCCC1 | -2 | 0 | -5 | 4 | 0
Cc1nn(-c2ccc(F)cc2)c2nc(N)c(C#N)c(-c3ccc(O)c(O)c3)c12 | . | 51* | . | 6 | .
O=C(Nc1scc(-c2ccccc2)c1C(=O)O)c1ccco1 | -2 | 7 | -10 | 12 | -1
C=CCn1cc(/C=C/c2cc[n+](C)cc2)c2ccccc21 | 3 | 12 | 0 | 1 | 6
Cn1cc(C(c2ccccn2)c2cn(C)c3ccccc23)c2ccccc21 | 7 | -11 | -10 | 41* | 4
CC(C)(C)C(=O)Nc1ccc(C(=O)N/N=C/c2ccccc2OC(=O)c2ccccc2)cc1 | 0 | 53* | -17 | 16 | 1
CCc1ccc(CNC(=O)CCC(=O)n2ncc3cc(C)ccc32)cc1 | 1 | 12 | -2 | 47* | 0
COc1ccc(NC(=O)c2cc(-c3ccncc3)nc3ccc(Br)cc23)cc1OC | 4 | 53* | -14 | 15 | 2
Cc1cc(C)c(S(=O)(=O)N2CCN(C)CC2)c(C)c1 | -1 | -5 | 1 | 20 | 1
N#C/C(=C/c1ccc(-c2ccccc2)o1)c1nc(-c2cccs2)cs1 | 16 | 55* | -5 | 34 | 10
SMILES | OXTR agonist | TAAR1 antag | OXTR potentiator | TAAR1 ag | V1R ag counter
COc1ccc(/C=N\NC(=O)c2ccc(F)cc2)cc1COc1cc(F)ccc1[N+](=O)[O-] | . | 53* | . | 4 | .
Cc1ccc(-n2cc(-c3ccccc3)c3c(N4CCOCC4)ncnc32)cc1 | . | 54* | . | 6 | .
Cc1ccc(C(C(=O)NCc2ccccc2)N(Cc2cccs2)C(=O)c2ccc3c(c2)OCCO3)cc1 (centres undefined) | 1 | 64* | -20 | 16 | 4
CN(C(=O)/C(N=Nc1cccc(C(F)(F)F)c1)=C(\O)C(F)(F)F)c1ccccc1 | 0 | -1 | -3 | 8 | 1
C=CCC[C@H](Cc1ccc(F)cc1)C(=O)OC[C@@H](Cc1c[nH]c2ccccc12)NC(=O)[C@H](CC=C)CC(=O)NCCO | -1 | 51* | -6 | 14 | 0
Cc1cccc(OCC(=O)NNc2c3ccccc3nc3ccccc23)c1 | 1 | 61* | -12 | 16 | 3
Cn1cccc1/C=N/NC(=O)C(O)c1ccccc1 (centres undefined) | 0 | 0 | -4 | 12 | 0
CCOc1ccc2[nH]c3c(NCCO)ncnc3c2c1 | . | -2 | . | 4 | .
CS(=O)(=O)Nc1cccc(NC(=O)c2ccc(-c3ccc(F)c(F)c3)c3ccoc23)c1 | . | 37 | . | 4 | .
COc1ccc(OC)c(-c2cc(C(=O)O)c3cc4ccccc4cc3n2)c1 | . | -5 | . | 1 | .
O=C(NCC1CCN(C(=O)c2ccc([N+](=O)[O-])cc2)CC1)c1ccc([N+](=O)[O-])cc1 | -1 | -14 | -9 | 4 | 0
C=CCn1c(=O)/c(=C/c2ccc(O)cc2)s/c1=C(/C#N)c1nnc2n1CCCCC2 | 10 | 18 | -7 | 24 | 7
CN(C)c1ccc(S(=O)(=O)c2ccc(Cl)cc2)cc1 | 2 | 7 | -12 | 8 | 1
CCN1C(=O)C(CC(=O)Nc2ccc(OC)cc2)N(CCc2ccccc2)C1=S (centres undefined) | 2 | 43 | -5 | 9 | 3
C[C@H](CO)N1C[C@H](C)[C@@H](CN(C)C(=O)Nc2ccccc2)Oc2ccc(NC(=O)Nc3ccc4c(c3)OCO4)cc2C1=O | 1 | -30 | 8 | 1 | 0
CC(C)c1ccc2c(c1)CCC1C(C)(CN)CCCC21C (centres undefined) | 7 | 6 | -3 | 39* | 7
Cc1n[nH]c(C)c1S(=O)(=O)N1CCN(C2CCCCC2)CC1 | 0 | 4 | -7 | 3 | 1
N/C(=N\OC(=O)COc1ccc2ccccc2c1)c1ccccn1 | 10 | 23 | -13 | 48* | 13
CC(C)CCn1c(SCCc2ccccc2)nc2c1c(=O)[nH]c(=O)n2C | -2 | -2 | -9 | 18 | -1
O=C(Cn1c(=O)n(CCc2c[nH]c3ccccc23)c(=O)c2cccnc21)Nc1ccccc1F | 5 | 52* | -8 | 12 | 3
Cc1cc(C(=O)COC(=O)c2ccc(O)cc2)c(C)n1CCc1ccc(F)cc1 | 4 | 20 | -12 | 36 | 2
Cc1nc2ccccc2n1CCc1ccccc1 | -1 | -1 | 3 | 5 | -1

Screening data deposited in PubChem BioAssay by The Scripps Research Institute Molecular Screening Center.
